Reference: ChEMBL document CHEMBL3045839, “Curcumin, a known phenolic from Curcuma longa, attenuates the virulence of Pseudomonas aeruginosa PAO1 in whole plant and animal pathogenicity models” (2008)
Values after ≈ are worked out from the molar mass of the structure shown. Active and inactive are the calls of the source. No cut-off for these calls is given here.

Legend:
Pseudomonas aeruginosa [1] = assay: Down regulation of virulence factor production in Pseudomonas aeruginosa PAO1 assessed as reduction in pyocyanin production at 1.5 to 3 ug/mL; format: functional; set-up: scale not given: the % may be the effect or the level left
Summary of the method: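 PAO1 grown in LB with or without curcumin (1.5–3 µg mL-1) and harvested. Pyocyanin was extracted and estimated by the Mahajan-Miklos method, then normalised against live cell numbers.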

Pseudomonas aeruginosa [2] = assay: Growth inhibition of Pseudomonas aeruginosa PAO1 planktonic forms at >5 ug/mL; format: functional, organism-based
Summary of the method: (§1)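 PAO1 grown in LB with curcumin 0.5–30.0 µg/mL from an initial OD600 of 0.02; compound predissolved in ethanol, final solvent ≤0.02% v/v. OD600 read every 5 h up to 25 h; colony counts taken. n = 6, standard error.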

Pseudomonas aeruginosa [3] = assay: Down regulation of QS system in Pseudomonas aeruginosa PAO1 assessed as reduction in 3-oxo-C12-HSL production at 1 ug/mL by HPLC; format: functional; set-up: scale not given: the % may be the effect or the level left
Pseudomonas aeruginosa [4] = assay: Down regulation of QS system in Pseudomonas aeruginosa PAO1 assessed as reduction in total homoserine lactone production at 5 ug/mL by HPLC relative to untreated control; format: functional
Pseudomonas aeruginosa [5] = assay: Down regulation of rhlA expression in Pseudomonas aeruginosa PAO1 at 3 ug/mL by microarray gene expression analysis; format: functional, organism-based
Summary of the method: (§2)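 PAO1 grown in triplicate in LB with curcumin 3 µg/mL, starting at OD600 ~0.02, at 37 °C and 200 rpm for 10 h (~2 OD600). RNA was isolated from 5 mL of culture, and 10 µg was amplified for microarray expression analysis.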

Pseudomonas aeruginosa [6] = assay: Down regulation of phzD expression in Pseudomonas aeruginosa PAO1 at 3 ug/mL by microarray gene expression analysis; format: functional, organism-based; summary of the method: as §2
Pseudomonas aeruginosa [7] = assay: Down regulation of virulence factor production in Pseudomonas aeruginosa PAO1 assessed as reduction in elastase production at 1 to 5 ug/mL relative to untreated control; format: functional
Summary of the method: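 Culture grown with or without curcumin for 24 h at 37 °C in PTSB (5% peptone, 0.25% tryptic soy broth). Filtered supernatant was added to elastin-congo red in 10 mM Na2HPO4, pH 7, and shaken for 4 h at 37 °C. After centrifugation, OD495 was read and normalised to cell density.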

Pseudomonas aeruginosa [8] = assay: Antimicrobial activity against Pseudomonas aeruginosa PAO1 infected in Arabidopsis thaliana Col-0 assessed as change in bacterial count in presence of AHL/3-oxo-HSL; format: functional, organism-based
Summary of the method: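 Col-0 seedlings in liquid MS medium inoculated with PAO1 (OD600 0.02–0.04, ~2.8 × 10^8 cells/mL) plus curcumin 3.0 µg/mL, with or without exogenous AHL/3-oxo-HSL. Roots harvested after 7 days; bacteria enumerated as CFU per gram fresh weight. Triplicate experiments.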

Pseudomonas aeruginosa [9] = assay: Inhibition of biofilm formation of Pseudomonas aeruginosa PAO1 at 1.5 to 3 ug/mL by crystal violet staining method; format: functional, organism-based
Summary of the method: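 Static biofilm in polypropylene tubes with LB containing curcumin 1.5–3.0 µg/mL from the start of incubation; ethanol equalized across tubes. Crystal violet staining, ethanol solubilization, OD read. Three replicates.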

Pseudomonas aeruginosa [10] = assay: Down regulation of lasI expression in Pseudomonas aeruginosa PAO1 at 3 ug/mL by microarray gene expression analysis; format: functional, organism-based; summary of the method: as §2
Pseudomonas aeruginosa [11] = assay: Down regulation of QS system in Pseudomonas aeruginosa PAO1 assessed as reduction in C4-HSL production at 1 ug/mL by HPLC; format: functional; set-up: scale not given: the % may be the effect or the level left
Pseudomonas aeruginosa [12] = assay: Growth inhibition of Pseudomonas aeruginosa PAO1 planktonic forms; format: functional; summary of the method: as §1
Pseudomonas aeruginosa [13] = assay: Antimicrobial activity against Pseudomonas aeruginosa PAO1 infected in Arabidopsis thaliana Col-0 assessed as inhibition of biofilm formation in roots at 3 ug/mL measured 7 days post dose; format: functional, organism-based
Summary of the method: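 Ten-day-old Col-0 plants in 2 mL liquid MS medium were inoculated with PAO1 (OD600 0.02–0.04) with curcumin 3.0 µg/mL added alongside the bacteria. Root-surface biofilm was imaged by confocal microscopy after BacLight live/dead staining.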

Pseudomonas aeruginosa [14] = assay: Antimicrobial activity against Pseudomonas aeruginosa PAO1 infected in Arabidopsis thaliana Col-0 assessed as protection against infection of roots at 3 ug/mL measured 7 days post dose; format: functional, organism-based
Summary of the method: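 In vitro root pathogenicity: ten-day-old Col-0 plants (n = 20 per treatment) in 2 mL liquid MS medium were inoculated with PAO1 at OD600 0.02–0.04 (~2.8 × 10^8 cells/mL), with curcumin 3.0 µg/mL added together with the bacteria. A non-inoculated control was kept. Plant mortality was recorded 7 days after inoculation; triplicate experiments.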

Pseudomonas aeruginosa [15] = assay: Inhibition of biofilm formation of Pseudomonas aeruginosa PAO1 at 2 to 3 ug/mL by confocal scanning laser microscopy; format: functional, organism-based
Summary of the method: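 PAO1 grown on two-well Permanox slides with curcumin 2–3 µg/mL. Stained with a LIVE/DEAD BacLight kit (SYTO 9/propidium iodide) 48 h postinoculation and imaged by confocal laser scanning microscopy with a 10× objective. Repeated twice, three replicates each.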

Pseudomonas aeruginosa [16] = assay: Down regulation of virulence factor production in Pseudomonas aeruginosa PAO1 assessed as reduction in protease production at 1 to 5 ug/mL relative to untreated control; format: functional
Summary of the method: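 Culture grown with or without curcumin for 24 h at 37 °C in PTSB (5% peptone, 0.25% tryptic soy broth). Filtered supernatant was incubated with 0.8% azocasein in 50 mM K2HPO4, pH 7, for 3 h at 25 °C. The reaction was stopped with 1.5 M HCl, kept on ice 30 min and centrifuged. NaOH was added, OD440 read and normalised to cell density.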

Pseudomonas aeruginosa [17] = assay: Effect on QS system related genes in Pseudomonas aeruginosa PAO1 at 3 ug/mL by microarray gene expression analysis; format: functional, organism-based; summary of the method: as §2

With `COc1cc(/C=C/C(=O)CC(=O)/C=C/c2ccc(O)c(OC)c2)ccc1O` [CURCUMIN] as the molecule, how does the Activity (Pseudomonas aeruginosa [1]) read?
Its Activity is 60%.

What about the “growth inhibition (GI)” value (Pseudomonas aeruginosa [2]) of the same molecule?
Its value is “inactive”.

What about the Activity (Pseudomonas aeruginosa [3]) of the same molecule?
Its Activity is 25%.

And the “fold change (FC)” value (Pseudomonas aeruginosa [4])?
Its value is 3.

What about the Activity (Pseudomonas aeruginosa [5]) of the same molecule?
The Activity was “Active”.

And the Activity (Pseudomonas aeruginosa [6])?
Its Activity is “Active”.

What about the “fold change (FC)” value (Pseudomonas aeruginosa [7]) of the same molecule?
The value was 2.

And the Activity (Pseudomonas aeruginosa [8])?
Its Activity is “inactive”.

And the inhibition (Pseudomonas aeruginosa [9])?
The inhibition was “Active”.

What about the Activity (Pseudomonas aeruginosa [10]) of the same molecule?
The Activity was “Active”.

What about the Activity (Pseudomonas aeruginosa [11]) of the same molecule?
The Activity was >2%.

And the MIC (Pseudomonas aeruginosa [12])?
Its MIC is 30 µg/mL (≈ 81.4 µM).

What about the inhibition (Pseudomonas aeruginosa [13]) of the same molecule?
The inhibition was “Active”.

What about the inhibition (Pseudomonas aeruginosa [14]) of the same molecule?
The inhibition was “Active”.

And the inhibition (Pseudomonas aeruginosa [15])?
Its inhibition is “Active”.

What about the “fold change (FC)” value (Pseudomonas aeruginosa [16]) of the same molecule?
Its value is 2.

And the Activity (Pseudomonas aeruginosa [17])?
Its Activity is “Active”.
